This is an account of results in paper PMC4091728 (Chembiochem : a European journal of chemical biology, 2014).

A value given as a limit tells only on which side of the number the result lay.

Test [1] concerns the target TcCYP51 (Trypanosoma cruzi, UniProt Q7Z1V1). Briefly: Binding affinity by UV-vis spectroscopy. In a few lines: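 Recombinant TcCYP51 at 1 μM in 100 mM potassium phosphate, pH 7.5, with 10% glycerol, at 23°C, in a 1-cm quartz cuvette. Titrated stepwise with test compound from a 100 μM DMSO stock, with equal solvent added to the reference cuvette. The absorbance shift between 425 and 390 nm was fitted to the quadratic tight-binding equation to give KD.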

Test [2] concerns Trypanosoma cruzi (CA-I/72 trypomastigotes) in mouse C2C12 myoblasts. Briefly: EC50 in cell-based assay using T. cruzi-infected mouse C2C12 myoblasts. Particulars: highest concentration 10 μM.

Chain of TcCYP51 (Q7Z1V1 whole entry): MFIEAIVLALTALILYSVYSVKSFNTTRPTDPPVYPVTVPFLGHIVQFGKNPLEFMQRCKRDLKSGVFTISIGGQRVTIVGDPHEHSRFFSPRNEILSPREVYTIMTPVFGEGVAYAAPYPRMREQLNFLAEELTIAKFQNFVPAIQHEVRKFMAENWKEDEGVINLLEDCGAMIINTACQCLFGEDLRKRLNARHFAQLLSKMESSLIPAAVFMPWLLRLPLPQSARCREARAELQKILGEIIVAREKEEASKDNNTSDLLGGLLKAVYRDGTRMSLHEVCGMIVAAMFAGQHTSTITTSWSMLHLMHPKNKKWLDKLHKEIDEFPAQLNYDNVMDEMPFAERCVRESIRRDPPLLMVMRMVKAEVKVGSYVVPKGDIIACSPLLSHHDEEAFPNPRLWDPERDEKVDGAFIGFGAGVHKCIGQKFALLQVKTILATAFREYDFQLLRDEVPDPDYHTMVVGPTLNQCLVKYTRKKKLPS

Broadly, the Kd is the concentration at which binding is half-saturated. Lower therefore signals a tighter complex. Consider `O=C(N[C@H](Cc1c[nH]c2ccccc12)C(=O)Nc1ccncc1)c1ccc(N2CCN(S(=O)(=O)C3CC3)CC2)cc1F` [compound 10, (R)-N-(3-(1H-Indol-3-yl)-1-oxo-1-(pyridin-4-ylamino)propan-2-yl)-4-(4-(cyclopropylsulfonyl)piperazin-1-yl)-2-fluorobenzamide], for which the affinity in test [1], expressed as Kd, was 0.025 ± 0.006 µM. In test [2], the “anti-T. cruzi potency in cell culture, in words” value (from here on “anti-T. cruzi potency”) is recorded as “failed to elicit T. cruzi inhibition in cell culture at ≤10 μM”.

Regarding `O=C(O)c1ccc(S(=O)(=O)N2CCN(c3ccc(C(=O)N[C@H](Cc4c[nH]c5ccccc45)C(=O)Nc4ccncc4)c(F)c3)CC2)cc1` [compound 8, (R)-4-((4-(4-((3-(1H-Indol-3-yl)-1-oxo-1-(pyridin-4-ylamino)propan-2-yl)carbamoyl)-3-fluorophenyl)piperazin-1-yl)sulfonyl)benzoic acid], in test [1], the affinity, expressed as Kd, was 0.02 ± 0.007 µM. Moreover, the “anti-T. cruzi potency” value in test [2] is “failed to elicit T. cruzi inhibition in cell culture at ≤10 μM”. `COC(=O)c1sccc1S(=O)(=O)N1CCN(c2ccc(C(=O)N[C@H](Cc3c[nH]c4ccccc34)C(=O)Nc3ccncc3)c(F)c2)CC1` [compound 7, (R)-methyl 3-((4-(4-((3-(1H-Indol-3-yl)-1-oxo-1-(pyridin-4-ylamino)propan-2-yl)carbamoyl)-3-fluorophenyl)piperazin-1-yl)sulfonyl)thiophene-2-carboxylate] returned a Kd in test [1] of 0.02 ± 0.007 µM. The “anti-T. cruzi potency” value in test [2] was “inhibited T. cruzi at the low micromolar concentrations”. `O=C(N[C@H](Cc1c[nH]c2ccccc12)C(=O)Nc1ccncc1)c1ccc(N2CCN(S(=O)(=O)c3cccnc3)CC2)cc1F` [compound 5, (R)-N-(3-(1H-Indol-3-yl)-1-oxo-1-(pyridin-4-ylamino)propan-2-yl)-2-fluoro-4-(4-(pyridin-3-ylsulfonyl)piperazin-1-yl)benzamide] yielded a Kd in test [1] of 0.015 ± 0.006 µM. Further, the “anti-T. cruzi potency” value in test [2] was “inhibited T. cruzi at the low micromolar concentrations”.

On to `N#Cc1ccc(S(=O)(=O)N2CCN(c3ccc(C(=O)N[C@H](Cc4c[nH]c5ccccc45)C(=O)Nc4ccncc4)c(F)c3)CC2)cc1` [compound 4, (R)-N-(3-(1H-Indol-3-yl)-1-oxo-1-(pyridin-4-ylamino)propan-2-yl)-4-(4-((4-cyanophenyl)sulfonyl)piperazin-1-yl)-2-fluorobenzamide], for which the Kd in test [1] was found to be 0.047 ± 0.019 µM. Take `O=C(N[C@H](Cc1c[nH]c2ccccc12)C(=O)Nc1ccncc1)c1ccc(N2CCN(S(=O)(=O)c3cccs3)CC2)cc1F` [compound 3, (R)-N-(3-(1H-Indol-3-yl)-1-oxo-1-(pyridin-4-ylamino)propan-2-yl)-2-fluoro-4-(4-(thiophen-2-ylsulfonyl)piperazin-1-yl)benzamide]: the Kd in test [1] is ≤ 0.01 µM. The “anti-T. cruzi potency” value in test [2] is “sub-nanomolar”. On the same counts, the results for `O=C(N[C@H](Cc1c[nH]c2ccccc12)C(=O)Nc1ccncc1)c1ccc(N2CCN(S(=O)(=O)c3ccc(C(F)(F)F)cc3)CC2)cc1F` [compound 6, (R)-N-(3-(1H-Indol-3-yl)-1-oxo-1-(pyridin-4-ylamino)propan-2-yl)-2-fluoro-4-(4-((4-(trifluoromethyl)phenyl)sulfonyl)piperazin-1-yl)benzamide] are ≤ 0.01 µM and “inhibited T. cruzi at the low micromolar concentrations”. On the same counts, the results for `CS(=O)(=O)N1CCN(c2ccc(C(=O)N[C@H](Cc3c[nH]c4ccccc34)C(=O)Nc3ccncc3)c(F)c2)CC1` [compound 11, (R)-N-(3-(1H-Indol-3-yl)-1-oxo-1-(pyridin-4-ylamino)propan-2-yl)-2-fluoro-4-(4-(methylsulfonyl)piperazin-1-yl)benzamide] are 0.019 ± 0.004 µM and “failed to elicit T. cruzi inhibition in cell culture at ≤10 μM”.

Turning to `O=C(N[C@H](Cc1c[nH]c2ccccc12)C(=O)Nc1ccncc1)c1ccc(N2CCN(S(=O)(=O)c3ccsc3C(=O)O)CC2)cc1F` [compound 9, (R)-3-((4-(4-((3-(1H-Indol-3-yl)-1-oxo-1-(pyridin-4-ylamino)propan-2-yl)carbamoyl)-3-fluorophenyl)piperazin-1-yl)sulfonyl)thiophene-2-carboxylic acid], the Kd in test [1] is ≤ 0.01 µM. The “anti-T. cruzi potency” value in test [2] is given as “failed to elicit T. cruzi inhibition in cell culture at ≤10 μM”.
